Source: PMC8851455 (ACS Omega, 2022)
Where two headings read alike, the source gives them in different places.

Assays:
S. typhimurium TA102 = settings: TA102 +S9, 5 μg/plate
S. typhimurium TA100 = assay: Ames test, strain TA100; type: cell-based, Salmonella typhimurium; settings: TA100 +S9, 5 μg/plate
S. typhimurium TA98 = assay: Ames test, strain TA98; type: cell-based, Salmonella typhimurium
MCF-7 cells = assay: MCF-7 cell proliferation assay; type: cell-based, human; settings: Homo sapiens, MCF7
Summary of the method: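 MCF-7 cells exposed to test compound or E2 at six concentrations from 10–12 to 10–7 M in EA-free medium. Proliferation read as MTT product absorbance at 570 nm. Three independent trials, each in triplicate. % RME2 = 100 × (OD test − OD VC)/(max OD E2 − OD VC). EC50 from curve fitting. EEF = EC50 of E2/EC50 of sample. One-way ANOVA with Dunnett's test versus E2 at each concentration.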

chicken embryo = assay: Chicken embryonic assay; type: in vivo; settings: egg injection, day 18
[1] = control set of luteolin and apigenin
[2] = control set of quercetin and genistein
[3] = higher dose (0.5 mM: 450–500 μg/kg; E2 0.1 mM: 91 μg/kg)
[4] = lower dose (0.05 mM: 45–50 μg/kg; E2 0.01 mM: 9.1 μg/kg)

**Q.** Which “number of revertants/plate (M ± SD), positive control” value (“number of revertants/plate (M ± SD)” below) (S. typhimurium TA102; [1]) does the source give for `Nc1ccc2cc3ccccc3cc2c1` [2-AA, reference compound] here?
**A.** 997 ± 35 ^e^** revertants/plate

**Q.** What about the “number of revertants/plate (M ± SD)” value (S. typhimurium TA102; [2]) of the same compound?
**A.** 757 ± 35 ^e^** revertants/plate

**Q.** What about the “number of revertants/plate (M ± SD)” value (S. typhimurium TA100; [1]) of the same compound?
**A.** 941 ± 56 ^e^** revertants/plate

**Q.** What about the “number of revertants/plate (M ± SD)” value (S. typhimurium TA100; [2]) of the same compound?
**A.** 845 ± 45 ^e^** revertants/plate

**Q.** And the “number of revertants/plate (M ± SD)” value (S. typhimurium TA98; TA98 +S9, 5 μg/plate, control set of luteolin and apigenin)?
**A.** 846 ± 47 ^e^** revertants/plate

**Q.** And the “number of revertants/plate (M ± SD)” value (S. typhimurium TA98; TA98 +S9, 5 μg/plate, control set of quercetin and genistein)?
**A.** 806 ± 25 ^e^** revertants/plate

**Q.** With `O=[N+]([O-])c1ccc2c(c1)Cc1ccccc1-2` [2-NF, reference compound] as the compound, how does the “number of revertants/plate (M ± SD)” value (S. typhimurium TA98; TA98 -S9, 1 μg/plate, control set of luteolin and apigenin) read?
**A.** 723 ± 64 ^c^** revertants/plate

**Q.** What about the “number of revertants/plate (M ± SD)” value (S. typhimurium TA98; TA98 -S9, 1 μg/plate, control set of quercetin and genistein) of the same compound?
**A.** 634 ± 16 ^c^** revertants/plate

**Q.** Which results are given for `C[C@]12CC[C@@H]3c4ccc(O)cc4CC[C@H]3[C@@H]1CC[C@@H]2O` [E2, 17β-estradiol, reference compound]?
**A.** EC50 (MCF-7 cells): 0.01 nM; LSI (liver somatic index) (chicken embryo; [3]): 2.06 ± 0.38%; REEW (ratio of embryo to egg weight) (chicken embryo; [3]): 0.38 ± 0.021; malformation rate (chicken embryo; [3]): 0.0%; mortality rate (chicken embryo; [3]): 33.3%; number of dead chicken embryo (chicken embryo; [3]): 6; number of malformation chicken embryo (chicken embryo; [3]): 0; weights: embryo (chicken embryo; [3]): 22.89 ± 0.87 g; weights: heart (chicken embryo; [3]): 0.18 ± 0.01 g; weights: liver (chicken embryo; [3]): 0.47 ± 0.07 g; LSI (liver somatic index) (chicken embryo; [4]): 2.18 ± 0.01%; REEW (ratio of embryo to egg weight) (chicken embryo; [4]): 0.39 ± 0.001; malformation rate (chicken embryo; [4]): 0.0%; mortality rate (chicken embryo; [4]): 31.8%; number of dead chicken embryo (chicken embryo; [4]): 7; number of malformation chicken embryo (chicken embryo; [4]): 0; weights: embryo (chicken embryo; [4]): 20.24 ± 3.53 g; weights: heart (chicken embryo; [4]): 0.18 ± 0.03 g; weights: liver (chicken embryo; [4]): 0.54 ± 0.01 g
